Data on 19 molecules can be found in ChEMBL document CHEMBL1772952 (J Med Chem, 2011).

Calls of active or inactive are those of the source. The rule behind the calls is not given here.

The species named for test [1] is Rattus norvegicus. Kind of test: Selectivity ratio of Ki for DAT in rat striatum to Ki for SERT in rat cerebral cortex. It is filed as tissue-based. In a few lines:
(§1)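 Ratio of Ki values from [3H]substrate uptake inhibition: [3H]dopamine for DAT in rat striatum, and [3H]serotonin for SERT or [3H]norepinephrine for NET in rat cerebral cortex. Each Ki came from an IC50 fitted over at least five triplicate concentrations, converted by Cheng-Prusoff.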

For test [2], the target named is Sodium-dependent dopamine transporter (Rattus norvegicus, UniProt P23977). The test is described as follows: Inhibition of DAT in rat striatum assessed as [3H]dopamine accumulation. It is filed as tissue-based. In a few lines:
(§2)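 Uptake of [3H]dopamine (DAT, rat striatum) or [3H]serotonin (SERT, rat cerebral cortex) was measured with at least five triplicate concentrations spaced around the IC50. IC50 came from nonlinear curve fitting and was converted to Ki by Cheng-Prusoff. Values are mean ± SEM of 3–8 independent experiments.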

Test [3] in a line: Inhibition of NET in rat cerebral cortex assessed as [3H]norepinephrine accumulation. Format: tissue-based. In a few lines: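 Rat cerebral cortex tissue; uptake of [3H]norepinephrine via NET measured. At least five concentrations per compound, each in triplicate, spaced evenly around the IC50. IC50 obtained by nonlinear curve fitting, then converted to Ki by Cheng-Prusoff. Values are mean ± SEM of three to eight independent experiments.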

Test [4] is filed under the species Rattus norvegicus. Kind of test: Selectivity ratio of Ki for DAT in rat striatum to Ki for NET in rat cerebral cortex. Format: tissue-based. An outline of the steps: as §1
The species entered for test [5] is Rattus norvegicus. Kind of test: Selectivity ratio of Ki for SERT in rat cerebral cortex to Ki for NET in rat cerebral cortex. It is filed as tissue-based. An outline of the steps:
as §1

Test [6] addresses Sodium-dependent serotonin transporter (Rattus norvegicus, UniProt P31652). The test is described as follows: Inhibition of SERT in rat cerebral cortex assessed as [3H]serotonin accumulation. Format: tissue-based. An outline of the steps:
as §2

For test [7], the system named is Rattus norvegicus. The test is described as follows: Antidepressant activity in […] Sprague-Dawley rat assessed as reduction of immobility time at 10 mg/kg, ip administered 1 hr before test by forced swimming test. Details: dose 10 mg/kg. Format: functional, organism-based. An outline of the steps:
(§3)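 Male Sprague-Dawley rats (200–225 g), drug-naive and used once. Forced swim test: 15 min pretest swim in a water-filled glass cylinder (depth 22 cm, 24–25 °C). Drug or vehicle (10% β-hydroxypropyl cyclodextrin) was given i.p. 15 min after the pretest and again before the 5 min test swim 24 h later. Immobility was scored from video by a blinded rater.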

Test [8] concerns Rattus norvegicus. Kind of test: Antidepressant activity in […] Sprague-Dawley rat assessed as reduction of immobility time at 15 mg/kg, ip administered 30 mins before test by forced swimming test. Format: functional, organism-based. More on the design: dose 15 mg/kg. In a few lines: as §3

Sequence of Sodium-dependent dopamine transporter (P23977 whole entry): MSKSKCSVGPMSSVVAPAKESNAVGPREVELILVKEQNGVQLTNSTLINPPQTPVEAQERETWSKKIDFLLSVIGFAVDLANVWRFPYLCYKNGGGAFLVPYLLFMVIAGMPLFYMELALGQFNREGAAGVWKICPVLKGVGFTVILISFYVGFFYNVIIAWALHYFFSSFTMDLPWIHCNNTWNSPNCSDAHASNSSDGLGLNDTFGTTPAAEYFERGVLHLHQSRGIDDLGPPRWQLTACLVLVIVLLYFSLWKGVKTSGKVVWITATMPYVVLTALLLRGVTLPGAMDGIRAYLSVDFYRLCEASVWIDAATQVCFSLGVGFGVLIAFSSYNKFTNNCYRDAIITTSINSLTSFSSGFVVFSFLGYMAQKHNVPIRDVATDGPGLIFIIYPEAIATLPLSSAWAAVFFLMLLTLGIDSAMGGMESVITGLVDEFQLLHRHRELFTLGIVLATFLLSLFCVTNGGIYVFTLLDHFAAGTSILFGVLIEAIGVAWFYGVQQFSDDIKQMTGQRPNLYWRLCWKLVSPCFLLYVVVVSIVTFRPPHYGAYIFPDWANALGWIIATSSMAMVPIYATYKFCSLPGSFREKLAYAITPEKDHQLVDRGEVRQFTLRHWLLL
Sequence of Sodium-dependent serotonin transporter (P31652 whole entry): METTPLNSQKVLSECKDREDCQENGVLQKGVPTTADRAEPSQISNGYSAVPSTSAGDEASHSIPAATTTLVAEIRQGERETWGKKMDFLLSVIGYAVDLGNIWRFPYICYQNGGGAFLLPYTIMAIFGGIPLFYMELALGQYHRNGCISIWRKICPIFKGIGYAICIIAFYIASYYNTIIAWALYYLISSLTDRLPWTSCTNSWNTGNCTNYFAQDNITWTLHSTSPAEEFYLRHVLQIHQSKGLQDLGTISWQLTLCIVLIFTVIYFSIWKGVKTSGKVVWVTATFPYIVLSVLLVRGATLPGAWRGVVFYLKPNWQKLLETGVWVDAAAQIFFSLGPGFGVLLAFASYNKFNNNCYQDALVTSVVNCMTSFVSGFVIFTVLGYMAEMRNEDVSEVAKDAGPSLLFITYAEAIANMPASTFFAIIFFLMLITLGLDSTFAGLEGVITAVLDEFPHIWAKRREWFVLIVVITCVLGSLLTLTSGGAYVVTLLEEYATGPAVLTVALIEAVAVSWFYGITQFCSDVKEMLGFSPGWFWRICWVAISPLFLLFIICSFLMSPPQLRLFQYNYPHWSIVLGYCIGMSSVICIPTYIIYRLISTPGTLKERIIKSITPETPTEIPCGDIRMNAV

Regarding `c1ccc(C(c2ccccc2)[C@@H]2CC[C@H](NCc3ccncc3)CO2)cc1`, the Ratio Ki in test [1] is 0.03; in test [4], 0.06; in test [5], 1.92. The results for the Ki in test [2], in test [3] and in test [6] were 28.3 nM, 462 nM and 889 nM, respectively.
For `c1ccc(C(c2ccccc2)[C@@H]2CC[C@H](NCc3ccc[nH]3)CO2)cc1`, the Ratio Ki turned out to be 0.31 in test [1], 1.09 in test [4] and 3.56 in test [5]. The Ki in test [2] amounted to 43.2 nM; in test [3], 39.6 nM; in test [6] it was 141 nM.
On to `c1ccc(C(c2ccccc2)[C@@H]2CC[C@H](NCc3ccccn3)CO2)cc1`, for which the Ratio Ki in test [1] was 0.43; in test [4], 0.41; in test [5] it was 0.96. The Ki in test [2] amounted to 209 nM; in test [6], 483 nM.
For `c1ccc(C(c2ccccc2)[C@@H]2CC[C@H](NCc3cccc4ccccc34)CO2)cc1`, the figures for the Ratio Ki in test [1], in test [4] and in test [5] were 5.33, 2.04 and 0.38, respectively. Also, the Ki in test [2] is 473 nM; in test [3] it was 232 nM; in test [6], 88.8 nM.
In the case of `O[C@H](CN[C@H]1CC[C@@H](C(c2ccccc2)c2ccccc2)OC1)c1ccc(F)cc1`, the Ratio Ki is 0.13 in test [1], 0.48 in test [4] and 3.72 in test [5]. Moreover, the Ki in test [2] is 106 nM; in test [3], 222 nM; in test [6], 825 nM.
In the case of `O[C@H](CN[C@H]1CC[C@@H](C(c2ccccc2)c2ccccc2)OC1)c1ccccc1`, the Ratio Ki in test [1] was found to be 0.07; in test [4], 0.18; in test [5] it was 2.67. Also, the results for the Ki in test [2], in test [3] and in test [6] were 54 nM, 298 nM and 796 nM, respectively.
As to `O[C@@H]1C[C@@H](C(c2ccccc2)c2ccccc2)OC[C@H]1NCc1ccc2[nH]ccc2c1` (single isomer, unassigned), the Ki in test [2] was determined as 85.2 nM.
Consider `c1ccc(C(c2ccccc2)[C@@H]2CC[C@H](NCc3cccnc3)CO2)cc1`, for which the Ratio Ki in test [1] came out at 0.95; in test [4], 0.41; in test [5] it was 0.43. In addition, the Ki in test [2] turned out to be 145 nM; in test [3], 353 nM; in test [6], 152 nM.
Turning to `COc1ccc(CN[C@H]2CC[C@@H](C(c3ccccc3)c3ccccc3)OC2)cc1`, the Ki was 15.9 nM in test [2] and 29.3 nM in test [3].
Regarding `c1ccc(C(c2ccccc2)[C@@H]2CC[C@H](NCc3ccco3)CO2)cc1`, the Ratio Ki is 0.96 in test [1], 1.84 in test [4] and 1.92 in test [5]. Also, the Ki in test [2] amounted to 110 nM; in test [3] it was 59.8 nM; in test [6], 115 nM.
For the molecule `Oc1cccc(CN[C@H]2CC[C@@H](C(c3ccccc3)c3ccccc3)OC2)c1`, the Ratio Ki in test [1] turned out to be 0.78; in test [4], 0.81; in test [5], 1.04. The Ki came to 31.3 nM in test [2], 38.5 nM in test [3] and 40.1 nM in test [6]. Besides, in test [7], the result was Active.
Consider `c1ccc(C(c2ccccc2)[C@@H]2CC[C@H](NCc3cccs3)CO2)cc1`, for which the figures for the Ratio Ki in test [1], in test [4] and in test [5] were 0.22, 0.88 and 3.94, respectively. Besides, the Ki was 41.4 nM in test [2], 47.2 nM in test [3] and 186 nM in test [6].
Regarding `COc1cccc([C@@H](O)CN[C@H]2CC[C@@H](C(c3ccccc3)c3ccccc3)OC2)c1`, the results for the Ratio Ki in test [1], in test [4] and in test [5] were 0.11, 0.29 and 2.55, respectively. Further, the Ki came to 125 nM in test [2], 429 nM in test [3] and 1090 nM in test [6].
As to `O[C@@H](CN[C@H]1CC[C@@H](C(c2ccccc2)c2ccccc2)OC1)c1ccccc1`, the Ratio Ki in test [1] is 0.15; in test [4], 0.9; in test [5] it was 5.78. Moreover, the Ki in test [2] came out at 145 nM; in test [3], 162 nM; in test [6], 936 nM.
Regarding `Oc1ccccc1CN[C@H]1CC[C@@H](C(c2ccccc2)c2ccccc2)OC1`, the figures for the Ratio Ki in test [1], in test [4] and in test [5] were 0.45, 1.25 and 2.75, respectively. In addition, the Ki was determined as 200 nM in test [2], 160 nM in test [3] and 440 nM in test [6].
Turning to `Oc1ccc(CN[C@H]2CC[C@@H](C(c3ccccc3)c3ccccc3)OC2)cc1`, the figures for the Ki in test [2] and in test [6] were 42 nM and 29.1 nM, respectively.
Regarding `CN(C)CCCN1c2ccccc2CCc2ccccc21`, the outcome in test [8] was Active.
For `COc1cccc([C@H](O)CN[C@H]2CC[C@@H](C(c3ccccc3)c3ccccc3)OC2)c1`, the Ratio Ki is 0.21 in test [1], 0.46 in test [4] and 2.16 in test [5]. The Ki in test [2] was 137 nM; in test [3] it was 299 nM; in test [6] it was 646 nM.
For the molecule `O[C@@H](CN[C@H]1CC[C@@H](C(c2ccccc2)c2ccccc2)OC1)c1ccc(F)cc1`, the figures for the Ratio Ki in test [1], in test [4] and in test [5] were 0.06, 0.13 and 2.09, respectively. The results for the Ki in test [2], in test [3] and in test [6] were 71.8 nM, 546 nM and 1140 nM, respectively.

The term Ki denotes a measure of affinity in units of concentration, obtained from inhibition or displacement.
